# 5HT1a ag – human 5-HT1a receptor agonists, primary screen, cell-based, CHO, Ga15 NFAT-bla reporter; activation, % at 10 µM; 5-hydroxytryptamine receptor 1A (Homo sapiens), P08908; hit rate 0.56% among 65,000; AID 567, 2006; CHO 5-HT1a Ga15 NFAT-bla reporter, FRET ratio; 0% basal, 100% maximal reference agonist;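 active = activation above the screen-wide mean activation plus 3 SD, cut at about 19% in these data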;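 also: 0% = DMSO wells and 100% = 5-CT at EC100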
# 5HT1a antag – human 5-HT1a receptor antagonists, primary screen, cell-based, CHO, Ga15 NFAT-bla reporter; 5-hydroxytryptamine receptor 1A (Homo sapiens), P08908; CHO 5-HT1a Ga15 NFAT-bla reporter, antagonist mode; inhibition, % at 10 µM; hit rate 0.68% among 62,000; AID 612, 2007;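 active = inhibition above the mean of all tested compounds plus 3 SD, cut at about 43% in these data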;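 also: receptor stimulated by 5-CT agonist at 100 nM near EC80; beta-lactamase reporter measured by ratiometric fluorescence of a cleavable substrate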
# 5HT1E ag – 5-HT1E receptor agonists, primary screen, cell-based, HTS; 5-hydroxytryptamine receptor 1E (Homo sapiens), P28566; activation, % at 6 µM; hit rate 0.69% among 65,000; AID 574, 2007; CHO 5-HT1E Ga15 NFAT-bla reporter, FRET; 0% DMSO wells, 100% control agonist wells;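 active = activation above a set limit, the screen-wide mean activation plus 3 SD, cut at about 8.5% in these data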;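 also: 100% = positive control agonist at 1 µM giving full maximal response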
# Target sequence (P28566 whole entry, looked up): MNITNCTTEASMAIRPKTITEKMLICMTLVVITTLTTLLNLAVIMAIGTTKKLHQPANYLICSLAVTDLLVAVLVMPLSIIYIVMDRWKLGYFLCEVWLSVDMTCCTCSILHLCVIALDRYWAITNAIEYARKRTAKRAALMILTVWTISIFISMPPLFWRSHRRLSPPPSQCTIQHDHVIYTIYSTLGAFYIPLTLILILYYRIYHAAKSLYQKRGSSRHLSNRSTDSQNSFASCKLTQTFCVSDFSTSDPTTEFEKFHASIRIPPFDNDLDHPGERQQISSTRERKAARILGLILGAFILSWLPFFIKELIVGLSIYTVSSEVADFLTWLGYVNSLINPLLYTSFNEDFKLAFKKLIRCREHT
# S1P3 ag – human S1P3 receptor agonists, primary screen, cell-based, primary and confirmation, NFAT-BLA reporter. Sphingosine 1-phosphate receptor 3 (Homo sapiens), Q99500. S1P3 NFAT-BLA reporter cells, agonism, FRET ratio; relative to 1 µM S1P, basal subtracted. activation, % at 4.5 µM. hit rate 0.1% among 60,000. AID 373, 2006;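 active = activation above the screen-wide mean plus 3 SD, cut at about 4.5% in these data, passing the limit was not always enough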
#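 Measure – % activation relative to 1 µM S1P (100%), per plate · System – stable CHO line with human S1P3, Gα16, NFAT-BLA reporter · Timing – cells plated overnight, compound 4 h 37 °C, substrate 2 h RT · Technique – fluorescent BLA substrate, ex 405 nm, em 460/535 nm ratio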
# HTR1E antagonist – 5-HT1E receptor antagonists, primary screen, cell-based, HTS | CHO 5-HT1E Ga15 NFAT-bla reporter, FRET, antagonist | inhibition, % at 6 µM | hit rate 0.99% among 65,000;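 active = inhibition above a set limit, the mean inhibition across every tested compound plus 3 SD, cut at about 29% in these data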;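 also: signal is the 460 over 535 nm emission ratio of beta-lactamase substrate; 0% = agonist plus DMSO wells and 100% = wells without agonist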
# S1P1 ag-PAM – S1P1 agonists and agonism potentiators, primary screen, cell-based, primary and confirmation screens, CRE-bla reporter; S1P1 CRE-bla cells, forskolin, beta-lactamase FRET, potentiator mode; S1P1 agonist co-added at EC20, 2 nM; 100% = saturating reference agonist, 0% = basal; activation, % at 9.5 µM; hit rate 0.57% among 56,000; AID 449, 2006;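 active = activation above a cutoff set at the mean activation of all tested compounds plus 3 SD, cut at about 54% in these data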;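 also: forskolin at 4 µM as EC80 and the EC20 agonist is SEW2871; 100% = SEW2871 at its EC100 plus forskolin at EC80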
# * = called active by the depositor; / = not tested or not shown. Shown are actives, neighbours in structure and some others; about 3% of the full set was active somewhere.
SMILES,5HT1a ag,5HT1a antag,5HT1E ag,S1P3 ag,HTR1E antagonist,S1P1 ag-PAM
COC(=O)c1ccc(-n2nnnc2SCc2ccccc2OC)cc1,1,20,0,0,21,12
CN1C(=O)CC(N2CCN(c3ccc(Cl)c(Cl)c3)CC2)C1=O (configuration not stated),4,/,0,-5,40*,-1
Clc1ccc(Cn2ncc3c(N4CCCCC4)ncnc32)cc1,4,9,-1,-1,34*,-3
CN1CC2=Cc3ccccc3OC23Oc2ccccc2C=C3C1,0,35,0,-1,4,28
Cc1cccc(N2CCN(C(=O)c3ccc(CS(=O)(=O)c4ccccc4C)o3)CC2C)c1 (configuration not stated),1,46*,0,-2,40*,6
O=C(O)C1CCCCC1C(=O)NCCc1c[nH]c2ccccc12 (configuration not stated),22*,-6,99*,0,14,12
COc1ccc(OC)c(N=c2oc3cc(O)ccc3cc2C(N)=O)c1,39*,-53,12*,4,-21,-74
O=S(=O)(NCc1ccc2c(c1)OCO2)c1cnc[nH]1,-3,4,0,-2,0,-12
Cc1cnc(C(=O)Nc2cccc(-c3nnc4n3CCCCC4)c2)cn1,2,8,0,0,10,8
C=CCNC(=O)C1CCCN(S(C)(=O)=O)C1 (configuration not stated),0,3,14*,-1,5,14
Cc1ccc(OCc2nc(C#N)c(N3CCN(Cc4ccccc4)CC3)o2)cc1,-3,50*,-1,-2,9,18
CCOC(=O)c1ccc2nc(NC(=O)c3ccco3)sc2c1,2,-4,0,0,3,63*
O=S(=O)(c1ccccc1Cl)N1CCCC(c2nc(-c3cccnc3)no2)C1 (configuration not stated),1,-12,1,0,3,3
Cn1cc(C(=O)NCCN2CCN(c3cccc(Cl)c3)CC2)c2c3ccccc3n(C)c2c1=O,2,-2,1,0,2,-9
c1cc(Nc2ncnc3sccc23)cc(-c2nnc3n2CCCCC3)c1,0,4,0,0,30*,-19
Cc1ccc(CCNC(=O)c2coc3nc4ccccc4nc23)cc1,3,-17,13*,1,-3,-48
COc1ccc(-c2nc(-c3cccc(C)c3)no2)cc1OC,0,6,1,0,-1,108*
COC(=O)c1cc(=O)n(C2CC2)c(=NC2CC2)s1,1,6,0,/,31*,/
CCOC(=O)C(C)c1nn(C)c(=O)c2ccccc12 (configuration not stated),0,1,0,-1,4,/
COc1ccccc1N=c1oc2cc(O)ccc2cc1C(=O)NCC1CCCO1 (configuration not stated),54*,-66,15*,3,-30,-70
COc1cc(-c2nc(-c3cccc(C)c3)no2)cc(OC)c1OC,-3,-1,0,-1,-32,-18
CC(C)C1N=C2c3ccccc3N=C(SCc3cc(=O)n4cc(Cl)ccc4n3)N2C1=O (configuration not stated),6,-18,2,1,-1,-63
Cc1onc(-c2c(Cl)cccc2Cl)c1C(=O)N1CCc2ccccc21,-4,-11,0,7.4*,11,-12
CC1CCN(c2nc(-c3ccco3)c3c(c2C#N)CC(C)(C)OC3)CC1,3,14,0,0,-1,-35
O=C1c2ccccc2C(Nc2ccc(S(=O)(=O)N3CCCCCC3)cc2)N1Cc1ccco1 (configuration not stated),44*,13,0,-1,5,23
SMILES,5HT1a ag,5HT1a antag,5HT1E ag,S1P3 ag,HTR1E antagonist,S1P1 ag-PAM
O=C(C1CC1)N1CCN=C1SCc1ccccc1Cl,-1,-4,-1,0,7,11
Cc1ncsc1CCSc1nc2ccccc2c(=O)n1C,0,7,0,-1,27,0
Cc1ccc(-c2csc(N3CCC(NS(=O)(=O)c4ccc5c(c4)OCCO5)CC3)n2)cc1,3,19,6,-1,-1,107*
COc1ccccc1N(C)S(=O)(=O)c1ccc(C(=O)OCC(=O)NCc2ccco2)cc1,-3,10,0,0,-5,-4
CC1CCN(S(=O)(=O)c2ccc(Cl)cc2)CC1,1,-1,-1,-2,9,-6
COc1ccccc1-c1cc(C(F)(F)F)nc(N2CCCC2)n1,6,-7,-1,/,2,/
O=C(NCC1CCCO1)C1c2ccccc2C(=O)N1C1CCCCCC1 (configuration not stated),0,-1,1,-1,-4,1
N=c1c(C(=O)NC2CCCC2)cc2c(=O)n3ccccc3nc2n1CCN1CCOCC1,2,11,18*,/,-5,/
O=C(NCCCN1CCN(c2ccc(F)cc2)CC1)c1cccc(N2CCCC2=O)c1,-2,71*,0,-1,13,12
CS(=O)(=O)N1CCN(C2CCN(Cc3ccccc3)CC2)CC1,0,7,0,0,-12,-16
CC(=O)C(C(C)=O)C(NC(=O)c1cccnc1)(C(F)(F)F)C(F)(F)F,-5,-1,0,0,3,-2
CN(C)CCCN1C(=O)C(=O)/C(=C(/O)c2ccc3c(c2)OCCO3)C1c1ccccn1 (configuration not stated),81*,-1,0,-1,2,4
COc1cc(CN2CCN(c3cccc(C)c3C)CC2)cc(Br)c1O,1,10,36*,-2,2,-20
COc1ccccc1N1CCN(CC(O)c2ccc3cc[nH]c3c2)CC1 (configuration not stated),6,87*,2,-1,21,19
CCOC(=O)Cn1ncc(-c2ccccc2)c1N,2,-3,0,/,-3,/
N#Cc1cn(-c2ccccc2)nc1-c1ccccc1,-3,29,-1,-1,34*,10
